In all, about 200,000 compounds went through this assay and about 2,000 (1%) were called active.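 How the source made its calls: active means inhibition above the campaign mean inhibition of all tested compounds plus 3 SD (cut at about 20% in these data); inactive means the rest.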 The list comes from a sample in which actives are over-represented; it also holds similar structures and randomly drawn compounds.

Usually inhibition stands for the drop in the measured response relative to a control, in per cent.

Neuropeptide Y receptor type 1 (Homo sapiens), sequence (P25929 whole entry, looked up): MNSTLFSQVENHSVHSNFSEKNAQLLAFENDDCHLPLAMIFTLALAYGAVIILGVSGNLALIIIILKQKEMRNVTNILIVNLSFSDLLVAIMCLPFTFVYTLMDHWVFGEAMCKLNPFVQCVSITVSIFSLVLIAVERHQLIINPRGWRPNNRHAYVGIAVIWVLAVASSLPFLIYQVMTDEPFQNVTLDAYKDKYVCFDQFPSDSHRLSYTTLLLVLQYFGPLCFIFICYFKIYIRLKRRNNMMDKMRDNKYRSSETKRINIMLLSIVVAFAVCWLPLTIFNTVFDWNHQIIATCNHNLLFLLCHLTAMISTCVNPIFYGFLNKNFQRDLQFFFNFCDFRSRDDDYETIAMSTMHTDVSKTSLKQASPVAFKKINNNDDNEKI

The target of the assay is Neuropeptide Y receptor type 1 (Homo sapiens) (UniProt P25929). Kind of assay: NPY-Y1 receptor antagonists, primary screen, cell-based (AID 1040).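 Further: 0% = DMSO wells given NPY plus isoproterenol and 100% = isoproterenol alone without NPY.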 The note with it: HEK293-CNG Y1 cells, membrane potential fluorescence; at 3.6 µM; active compounds read high; NPY at EC95, then isoproterenol. The method in brief:
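Benchmarks – high control isoproterenol alone, low control NPY with isoproterenol · Material – HEK293 Y1/CNG channel cell line · Times – dye 3 h, compound 60 min room temperature, stimulation 45 min · Probe or stimulus – NPY (25 nM), isoproterenol (1 µM), Ro 20-1724 (25 µM) · Evaluation – % inhibition of NPY effect · Signal – fluorescence, membrane potential probe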
For `COc1ccccc1NC(=O)COC(=O)Cc1ccc(S(=O)(=O)N2CCCCC2)s1`, the inhibition is -4.82% (inactive).
The value for `COc1ccc(-c2nn(-c3ccccc3)cc2CN2CCCO2)c(F)c1` was 3.17% (inactive); that for `O=C(CN1CCCCC1)Nc1ccccc1Cl` was -2.44% (inactive); that for `COC(=O)C(C(=O)Nc1cccc(Cl)c1C)C1CCCC1` (stereo unspecified) was 5.62% (inactive).
Regarding `Cc1cc(C(C)(C)C)oc1C(=O)N(CC(=O)NC1CCCC1)Cc1ccc(Cl)cc1`, the inhibition is 28.1% (active).
The value for `O=C(O)c1ccc(/C=N/NC(=O)c2ccc(Br)cc2)cc1` was 2.79% (inactive); that for `COc1ccc(N2CCN(C(c3cc4ccc(C)cc4[nH]c3=O)c3nnnn3C3CCCC3)CC2)cc1` (stereo unspecified) was 0.99% (inactive).
As to `CCCCn1nc(C(=O)N2CCc3ccccc32)c2ccccc2c1=O`, the inhibition was 28.5% (active).
As for `CCOc1ccccc1Nc1ccc(C(=O)O)cc1[N+](=O)[O-]`, the inhibition is 3.86% (inactive).
With `O=C(/C=C/c1ccccc1)Nc1nnc(SCC(=O)c2ccc3ccccc3c2)s1`, the inhibition is -1.51% (inactive).
On to `Cc1ccccc1-c1n[nH]c(=S)n1C`, for which the inhibition was 1.64% (inactive).
For `CN(C(=O)COc1ccccc1)c1nnc(-c2ccncc2)s1` the value was 7.86% (inactive); for `Cc1ccc(S(=O)(=O)NCCSc2ccccc2)cc1[N+](=O)[O-]`, 20.1% (inactive); for `CCCOC(=O)c1[nH]c2c(c1C)C(=O)CC(c1cccs1)C2` (stereo unspecified), 33.9% (active).
As for `O=C(CSc1nc2ccc(Nc3nc(N4CCOCC4)nc(N4CCOCC4)n3)cc2s1)NCc1ccco1`, the inhibition was 2.78% (inactive).
For `Cc1ccc(OCC(=O)Nc2cccc3c2CCCC3)cc1C` the value was 21.6% (active); for `CC(=O)Nc1ccc(/C(C)=N/NC(=O)CN(c2ccccc2Br)S(C)(=O)=O)cc1`, -2.53% (inactive).
For `CCCOC(=O)c1cc2ccccc2oc1=O` the value was 1.89% (inactive).
For `CCCC(=O)Nc1nc2ccc(NC(=O)c3c(F)c(F)c(OC)c(F)c3F)cc2s1` the value was 33.9% (active); for `O=C(O)CCc1nc2cc(Cl)ccc2n(Cc2ccccc2)c1=O`, 5.7% (inactive).
For `O=S(=O)(NCc1ccccc1)c1ccc(S(=O)(=O)N2CCCC2)cc1`, the inhibition is 1% (inactive).
For `COc1ccc(-c2cc(-c3ccc(N)cc3)nc(N)c2C#N)cc1OC` the value was 7.06% (inactive); for `Cc1ccc(OCC(=O)N/N=C\c2ccco2)c(C)c1`, 7.4% (inactive); for `COc1ccc2c3c(c(=O)oc2c1OCC(=O)C(C)(C)C)CCCC3`, 10.2% (inactive).
For `CCn1ccnc1CN1CCCC(C(=O)c2ccc3c4c(cccc24)CC3)C1` (stereo unspecified) the value was 3.36% (inactive); for `CCOc1ccc(S(=O)(=O)NCCSc2ccccc2)cc1`, 28.4% (active); for `Cc1ccnc(NC(=O)CCC(=O)N(CC(=O)NCc2ccccc2)Cc2ccco2)c1`, 2.07% (inactive).
The value for `Nc1nonc1-c1nc2ccccc2n1CCC(=O)O` was 2.11% (inactive).
In the case of `COc1ccccc1Nc1ncnc2c1oc1ccccc12`, the inhibition is 21.3% (active).
As to `COC(=O)Cc1ccc(N(Cc2ccccc2F)S(=O)(=O)c2ccc(Br)cc2)cc1`, the inhibition was 18.1% (inactive).
For `CC(=O)c1ccc(NC(=O)c2ccc3c(Cl)c4c(nc3c2)CCCC4)cc1` the value was -4.67% (inactive); for `O=C(c1cc(-c2ccccc2O)on1)N1CCCC1`, -3.05% (inactive); for `O=C(NC(Nc1nc2ccc([N+](=O)[O-])cc2s1)(C(F)(F)F)C(F)(F)F)c1ccccc1`, 32.9% (active).
For the compound `Cc1cccc(-c2ncc(CN3CCC(CO)(CCCc4ccccc4)CC3)cn2)c1`, the inhibition is 4.93% (inactive).
In the case of `Cc1cccc(NC(=S)Nc2ccc(Br)cc2)c1`, the inhibition is 3.74% (inactive).
For `CCOC(=O)c1cnn(Cc2ccccc2Cl)c1N` the value was -2.37% (inactive); for `O=c1oc2c(CN3CCCCC3)c(O)ccc2c2c1CCCCC2`, 6.84% (inactive).
The value for `Cc1cc2nc(-c3ccc(NC(=O)c4cccnc4)cc3)oc2cc1C` was 29.8% (active); that for `O=C(O)c1ccccc1-c1ccccc1C(=O)Nc1nccs1` was 2.4% (inactive).
The value for `Cc1ccc(NC(=O)C(=O)NCC2CCN(C(=O)c3cccc([N+](=O)[O-])c3)CC2)cc1` was -1.84% (inactive); that for `COc1ccc(NC(=O)/C(C#N)=C\c2cc(OC)c(OCc3ccc(C(=O)O)cc3)cc2Br)cc1` was 2.86% (inactive).
In the case of `CCCOc1ccc(C(=O)C(CCC(CNCC)C(=O)c2ccc(OCCC)cc2)CNCC)cc1` (stereo unspecified), the inhibition was 41.9% (active).
In the case of `O=S(=O)(O)c1nc2ccccc2n1Cc1ccc(Cl)cc1Cl`, the inhibition was -2.49% (inactive).
The value for `Cc1ccc(-n2nc3cc(C)c(NC(=O)c4cccnc4)cc3n2)cc1` was -4.27% (inactive).
Take `CCc1ccc(CNC(=O)C2CCCN(c3nc4ccccc4o3)C2)cc1` (stereo unspecified): the inhibition was 26.4% (active).
The value for `COC(=O)CSc1nc(C2CC2)nc2ccccc12` was 3.03% (inactive); that for `c1ccc(-c2[nH]ncc2-c2nc3ccccc3[nH]2)cc1` was -3.83% (inactive); that for `O=C(c1cccc(C(=O)N2CCc3ccccc32)n1)N1CCc2ccccc21` was 10.5% (inactive).
For `CS(=O)(=O)N1CCCC(C(=O)N2CCOCC2)C1` (stereo unspecified) the value was 94.5% (active); for `COc1ccc(N2CCN(CCCNC(=O)C3CCN(S(=O)(=O)N4CCOCC4)CC3)CC2)cc1`, -2.61% (inactive).
The value for `Cc1ccsc1C(C(=O)NC1CCCCC1)N(C(=O)Cc1cccs1)C1CC1` (stereo unspecified) was 4.38% (inactive).
`OC(COCC1COc2ccccc2O1)CN1CCN(c2ccc(F)cc2)CC1` (stereo unspecified): the inhibition is -9.16% (inactive).
The value for `O=C1C(=O)N(c2ccccc2)c2ccccc21` was 7.08% (inactive); that for `COC(=O)c1ccc(/C=N/OCC(=O)Nc2cc(F)ccc2F)cc1` was 11.1% (inactive); that for `CC(=O)c1ccc(N2CCN(S(=O)(=O)c3c(C)[nH]c(=O)[nH]c3=O)CC2)cc1` was -3.11% (inactive).
The value for `O=C(c1ccc(Cl)cc1)c1ccc(OCC(O)CN2CCCCC2)cc1` (stereo unspecified) was 6.02% (inactive); that for `Cc1c(NC(=S)NC(=O)CCc2ccccc2)c(=O)n(-c2ccccc2)n1C` was 4.67% (inactive); that for `CC1CN(CCCOc2ccccc2-c2ccccc2)CC(C)O1` (stereo unspecified) was 24.5% (active).
The value for `COc1ccc(CCNC2=C(Cl)C(=O)N(Cc3ccccc3)C2=O)cc1OC` was -3.95% (inactive); that for `Cc1nonc1C(=O)N/N=C/c1ccc(O)cc1` was -0.92% (inactive).
`O=C(Nc1ccc(F)cc1)N1CCCC(c2nc3c(nnn3Cc3ccccc3Cl)c(=O)[nH]2)C1` (stereo unspecified): the inhibition is -6.56% (inactive).
For `O=C(Nc1ccncc1)c1cc(-c2ccccn2)nc2ccc(Br)cc12` the value was -2.88% (inactive); for `COc1ccc(OC)c(NC(=O)CN(Cc2ccc(Cl)cc2)S(C)(=O)=O)c1`, -0.76% (inactive).
The value for `Cc1cc(C)c2[nH]c(=O)c(CN(Cc3ccccc3)C(=S)NCCCN(C)C)cc2c1` was 25.1% (active); that for `Cc1noc(C)c1C(=O)N(CC(=O)NC1CCCC1)Cc1ccccc1F` was 1.99% (inactive); that for `CCCOc1ccccc1C1CC(=O)Nc2cc3c(cc21)OCO3` (stereo unspecified) was 8.29% (inactive).
